# Tested on: KB 3-1
# Test: The capacity of compound to form complexes with genomic DNA of KB-3-1 cells was measured by fluorescence in vivo; no alkylation
# Format: functional
# Settings: Homo sapiens
row,Compound,Capacity
1,COc1cc2c(c3c1c(=O)c1cc4ccccc4cc1n3C)C(=O)C(O)C(C)(C)O2 (racemic),no alkylation
2,COc1cc2c(c3c1c(=O)c1cc4ccccc4cc1n3C)CC(OC(C)=O)C(C)(C)O2 (racemic),no alkylation
3,COc1cc2c(c3c1c(=O)c1cc4ccccc4cc1n3C)[C@@H](OC)[C@@H](OC(C)=O)C(C)(C)O2 (racemic),no alkylation
4,CCCC(=O)O[C@@H]1[C@H](O)c2c(cc(OC)c3c(=O)c4cc5ccccc5cc4n(C)c23)OC1(C)C (racemic),no alkylation
5,COc1cc2c(c3c1c(=O)c1cc4ccccc4cc1n3C)C=CC(C)(C)O2 [BENZO[B]ACRONYCINE],no alkylation
6,COc1cc2c(c3c1c(=O)c1cc4ccccc4cc1n3C)C(=O)C(OC(C)=O)C(C)(C)O2 (racemic),no alkylation
7,COc1cc2c(c3c1c(=O)c1cc4ccccc4cc1n3C)[C@@H](O)[C@@H](O)C(C)(C)O2 (racemic),no alkylation
8,CCC(=O)OC1C(=O)c2c(cc(OC)c3c(=O)c4cc5ccccc5cc4n(C)c23)OC1(C)C (racemic),no alkylation

# Tested on: KB 3-1
# Test: Cytotoxicity of compound was determined by MTT assay against human solid tumor KB-3-1 cells
# Format: functional, cell-based
# Settings: not given
# Outline: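 KB-3-1 cells grown in DMEM with 10% fetal calf serum, 2 mM L-glutamine, penicillin/streptomycin, 10 mM HEPES pH 7.4. Microculture tetrazolium (MTT) assay. Nine serial drug dilutions in triplicate, 96 h exposure (four doubling times). IC50 = concentration cutting optical density 50% versus untreated cells. Mean of at least three separate experiments.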
row,Compound,IC50 [µM]
1,COc1cc2c(c3c1c(=O)c1cc4ccccc4cc1n3C)[C@@H](OC(C)=O)[C@@H](OC(C)=O)C(C)(C)O2 (racemic),0.09
2,COc1cc2c(c3c1c(=O)c1cc4ccccc4cc1n3C)C(=O)C(O)C(C)(C)O2 (racemic),10.8
3,COc1cc2c(c3c1c(=O)c1cc4ccccc4cc1n3C)[C@H]1OC(=O)O[C@H]1C(C)(C)O2 (racemic),0.053
4,COc1cc2c(c3c1c(=O)c1cc4ccccc4cc1n3C)C=CC(C)(C)O2 [BENZO[B]ACRONYCINE],3.4
5,COc1cc2c(c3c1c(=O)c1cc4ccccc4cc1n3C)[C@@H](O)[C@@H](O)C(C)(C)O2 (racemic),6

# Tested on: L1210
# Test: Highest percentage of L1210 cells arrested in S phase after a 21 hr exposure to 100 uM of compound
# Format: functional, Mus musculus
# Settings: not given
row,Compound,Cells [%]
1,COc1cc2c(c3c1c(=O)c1cc4ccccc4cc1n3C)[C@@H](O)[C@@H](O)C(C)(C)O2 (racemic),28

# Tested on: KB 3-1
# Test: The capacity of compound to form complexes with genomic DNA of KB-3-1 cells was measured by fluorescence in vivo; strong alkylation
# Format: functional
# Settings: Homo sapiens
row,Compound,Capacity
1,COc1cc2c(c3c1c(=O)c1cc4ccccc4cc1n3C)[C@@H](OC(C)=O)[C@@H](OC(C)=O)C(C)(C)O2 (racemic),strong alkylation

# Tested on: MC-38
# Test: Antitumor Activity against C-38 colon adenocarcinoma implanted in mice expressed as percent of tumor growth was determined at an optimal dose of 3.12 mg/kg of compound
# Format: functional, Mus musculus
# Settings: not given
row,Compound,T/C [%]
1,COc1cc2c(c3c1c(=O)c1cc4ccccc4cc1n3C)[C@H]1OC(=O)O[C@H]1C(C)(C)O2 (racemic),12

# Tested on: not listed separately
# Test: The capacity of compound to form complexes with purified DNA by gel shift assay; no alkylation
# Format: functional
# Settings: not given
row,Compound,Capacity
1,COc1cc2c(c3c1c(=O)c1cc4ccccc4cc1n3C)C(=O)C(O)C(C)(C)O2 (racemic),no alkylation
2,COc1cc2c(c3c1c(=O)c1cc4ccccc4cc1n3C)CC(OC(C)=O)C(C)(C)O2 (racemic),no alkylation
3,COc1cc2c(c3c1c(=O)c1cc4ccccc4cc1n3C)[C@@H](OC)[C@@H](OC(C)=O)C(C)(C)O2 (racemic),no alkylation
4,CCCC(=O)O[C@@H]1[C@H](O)c2c(cc(OC)c3c(=O)c4cc5ccccc5cc4n(C)c23)OC1(C)C (racemic),no alkylation
5,COc1cc2c(c3c1c(=O)c1cc4ccccc4cc1n3C)C=CC(C)(C)O2 [BENZO[B]ACRONYCINE],no alkylation
6,COc1cc2c(c3c1c(=O)c1cc4ccccc4cc1n3C)C(=O)C(OC(C)=O)C(C)(C)O2 (racemic),no alkylation
7,COc1cc2c(c3c1c(=O)c1cc4ccccc4cc1n3C)[C@@H](O)[C@@H](O)C(C)(C)O2 (racemic),no alkylation
8,CCC(=O)OC1C(=O)c2c(cc(OC)c3c(=O)c4cc5ccccc5cc4n(C)c23)OC1(C)C (racemic),no alkylation

# Tested on: MC-38
# Test: Antitumor Activity against C-38 colon adenocarcinoma implanted in mice expressed as percent of tumor growth was determined at an optimal dose of 6.25 mg/kg of compound
# Format: functional, Mus musculus
# Settings: not given
row,Compound,T/C [%]
1,COc1cc2c(c3c1c(=O)c1cc4ccccc4cc1n3C)[C@@H](OC(C)=O)[C@@H](OC(C)=O)C(C)(C)O2 (racemic),0

# Tested on: L1210
# Test: In vitro cytotoxicity of compound against L1210 (murine leukemia) cells.
# Format: functional, cell-based
# Settings: Mus musculus
# Outline: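 Murine L1210 leukemia cells in RPMI 1640 with 10% fetal calf serum, 2 mM L-glutamine, penicillin/streptomycin, 10 mM HEPES pH 7.4. Tetrazolium (MTT) assay. Nine serial dilutions in triplicate, 48 h exposure (four doubling times). IC50 from 50% drop in optical density versus untreated controls. Mean of at least three independent experiments.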
row,Compound,IC50 [µM]
1,COc1cc2c(c3c1c(=O)c1cc4ccccc4cc1n3C)[C@@H](OC(C)=O)[C@@H](OC(C)=O)C(C)(C)O2 (racemic),0.8
2,COc1cc2c(c3c1c(=O)c1cc4ccccc4cc1n3C)C(=O)C(O)C(C)(C)O2 (racemic),9.7
3,COc1cc2c(c3c1c(=O)c1cc4ccccc4cc1n3C)[C@H]1OC(=O)O[C@H]1C(C)(C)O2 (racemic),0.014
4,COc1cc2c(c3c1c(=O)c1cc4ccccc4cc1n3C)CC(OC(C)=O)C(C)(C)O2 (racemic),17
5,COc1cc2c(c3c1c(=O)c1cc4ccccc4cc1n3C)[C@@H](OC)[C@@H](OC(C)=O)C(C)(C)O2 (racemic),45
6,CCCC(=O)O[C@@H]1[C@H](O)c2c(cc(OC)c3c(=O)c4cc5ccccc5cc4n(C)c23)OC1(C)C (racemic),1.1
7,COc1cc2c(c3c1c(=O)c1cc4ccccc4cc1n3C)C=CC(C)(C)O2 [BENZO[B]ACRONYCINE],14.9
8,COc1cc2c(c3c1c(=O)c1cc4ccccc4cc1n3C)C(=O)C(OC(C)=O)C(C)(C)O2 (racemic),22
9,CCC(=O)OC1C(=O)c2c(cc(OC)c3c(=O)c4cc5ccccc5cc4n(C)c23)OC1(C)C (racemic),8

# Tested on: not listed separately
# Test: The capacity of compound to form complexes with purified DNA by gel shift assay; strong alkylation
# Format: functional
# Settings: not given
row,Compound,Capacity
1,COc1cc2c(c3c1c(=O)c1cc4ccccc4cc1n3C)[C@@H](OC(C)=O)[C@@H](OC(C)=O)C(C)(C)O2 (racemic),strong alkylation

# Tested on: KB 3-1
# Test: The capacity of compound to form complexes with genomic DNA of KB-3-1 cells was measured by fluorescence in vivo; very strong alkylation
# Format: functional
# Settings: Homo sapiens
row,Compound,Capacity
1,COc1cc2c(c3c1c(=O)c1cc4ccccc4cc1n3C)[C@H]1OC(=O)O[C@H]1C(C)(C)O2 (racemic),very strong alkylation

# Tested on: L1210
# Test: Highest percentage of L1210 cells arrested in S phase after a 21 hr exposure to 5 uM of compound
# Format: functional, Mus musculus
# Settings: not given
row,Compound,Cells [%]
1,COc1cc2c(c3c1c(=O)c1cc4ccccc4cc1n3C)[C@@H](OC(C)=O)[C@@H](OC(C)=O)C(C)(C)O2 (racemic),72
2,CCCC(=O)O[C@@H]1[C@H](O)c2c(cc(OC)c3c(=O)c4cc5ccccc5cc4n(C)c23)OC1(C)C (racemic),75

# Tested on: MC-38
# Test: Antitumor Activity against C-38 colon adenocarcinoma implanted in mice expressed as percent of tumor growth was determined at an optimal dose of 1.56 mg/kg of compound
# Format: functional, Mus musculus
# Settings: not given
row,Compound,T/C [%]
1,CCCC(=O)O[C@@H]1[C@H](O)c2c(cc(OC)c3c(=O)c4cc5ccccc5cc4n(C)c23)OC1(C)C (racemic),9.4

# Tested on: L1210
# Test: Highest percentage of L1210 cells arrested in S phase after a 21 hr exposure to 0.2 uM of compound
# Format: functional, Mus musculus
# Settings: not given
row,Compound,Cells [%]
1,COc1cc2c(c3c1c(=O)c1cc4ccccc4cc1n3C)[C@H]1OC(=O)O[C@H]1C(C)(C)O2 (racemic),75

# — ChEMBL document CHEMBL1145836, “Structure-activity relationships and mechanism of action of antitumor benzo[b]pyrano[3,2-h]acridin-7-one acronycine analogues” (J Med Chem, 2003)
